KCNK3 block: human KCNK3 channel inhibition, primary screen | O14649 | CHO-KCNK3 thallium flux, FluxOR fluorescence; hits give low values | B-score at 10 µM | actives 0.84% (n = 340,000) | AID 602410;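 active means B-score under library mean minus 4 SD, starting fluorescence ratio at most library mean plus 5 SD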;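 further: more negative B-score means stronger inhibition of thallium flux through KCNK3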
KCNQ1 pot: potentiators or activators of human KCNQ1 potassium channel. P51787. actives 0.35% (n = 310,000). CHO-K1 KCNQ1, thallium flux FluxOR fluorescence; hits give high values. B-score at 10 µM;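 active means fluorescence ratio B-score, a plate-corrected score, at least three library SD, with initial intensity B-score within 5 SD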
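System: Stable KCNQ1 CHO-K1 line | Incubation: 90 min dye loading and 20 min compound exposure, both at room temperature | Measure: Ratio B score | Medium: Assay buffer for compound exposure, DMSO matched across wells | Compound dosing: Single-concentration screen | Probe or stimulus: K+/Tl+ depolarizing stimulus | Measured by: Kinetic FluxOR fluorescence, 10 s baseline plus 110 s post-stimulus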
Cl transport mod: KCC2 (human) Cl- transport modulation | Q9H2X9 | KCC2 cells, thallium flux FluoZin-2 fluorescence | B-score of Tl+ flux slope (higher = more flux/activation; lower = inhibition) at 10 µM | actives 2.2% (n = 190,000);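 active means thallium flux slope and its plate-corrected score both differing from the plate sample mean at a set confidence after two filtering rounds, in either direction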;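 further: slope of fluorescence scaled to starting intensity during 10 to 20 s after thallium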
hERG rescue: shields human hERG channel from block by proarrhythmic agents; activation (rescue from dofetilide block), less the hit threshold, % at 10 µM; AID 1511; CHO-hERG, FluxOR thallium flux, dofetilide IC70 present; actives 0.51% (n = 310,000);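 active means activation above the mean of controls blocked by dofetilide plus 5 SD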;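 further: thallium influx through hERG after potassium depolarization seen as dye fluorescence rise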
KCNQ1 block: blocks the human KCNQ1 potassium channel; P51787; CHO-K1 KCNQ1, FluxOR thallium flux fluorescence; hits give high values; B-score at 10 µM; actives 1.3% (n = 310,000);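 active means compounds whose thallium flux B-score, printed positive for inhibition, exceeds three library SD while starting fluorescence stays within three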;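 further: channel opened by potassium depolarization with thallium stimulus after 20 min compound exposure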
KCNK9 inh: human KCNK9 channel inhibition; Q9NPC2; HEK293 KCNK9, FluxOR thallium flux fluorescence; hits give low values; B-score at 10 µM; actives 1.2% (n = 310,000); AID 488922;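 active means ratio B-score over 3 SD below the library mean, with starting fluorescence within 5 SD of its mean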;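 further: negative B-score means less thallium flux so channel inhibition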
Target sequence (Q9NPC2 whole entry, looked up): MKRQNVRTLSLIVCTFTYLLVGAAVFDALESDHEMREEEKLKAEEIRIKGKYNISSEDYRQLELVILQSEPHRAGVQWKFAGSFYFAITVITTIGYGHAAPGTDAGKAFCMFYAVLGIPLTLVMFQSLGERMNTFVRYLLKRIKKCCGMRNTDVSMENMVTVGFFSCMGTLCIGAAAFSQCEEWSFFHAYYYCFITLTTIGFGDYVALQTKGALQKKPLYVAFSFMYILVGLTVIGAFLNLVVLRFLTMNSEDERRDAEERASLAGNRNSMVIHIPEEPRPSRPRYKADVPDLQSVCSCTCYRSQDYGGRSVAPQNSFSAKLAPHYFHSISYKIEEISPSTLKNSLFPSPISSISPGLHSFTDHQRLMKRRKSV
* hit, by the source's call; i = inactive; nt = not tested or not shown. Sampled rows, rich in hits. Any-hit rate of the full collection: about 4.1%.

SMILES | KCNK3 block | KCNQ1 pot | Cl transport mod | hERG rescue | KCNQ1 block | KCNK9 inh
C=CC[n+]1c(-c2ccc(C)cc2)csc1Nc1c(C)n(C)n(-c2ccccc2)c1=O | i | i | -3.3 | -5 | i | i
COc1ccc(-c2c(-c3ccsc3)oc3ccc(N4CCOCC4)cc23)cn1 | i | i | nt | -8 | i | -7.9*
Cc1sc2ncnc(NCC(O)c3ccc([N+](=O)[O-])cc3)c2c1C (centres undefined) | i | i | nt | -15 | 9* | i
COC(=O)c1sc2ccccc2c1NC(=O)c1ccc(S(=O)(=O)N2CC(C)CC(C)C2)cc1 (centres undefined) | i | i | 0.33 | -7 | i | i
CC[C@@H](NS(=O)(=O)c1ccc(C)cc1)C(=O)Oc1ccc2c3c(c(=O)oc2c1)CCC3 | i | i | -1.2 | -8 | i | i
CCc1ccc(/C=C2\Oc3cc(OS(C)(=O)=O)ccc3C2=O)cc1 | i | i | -0.5 | -5 | i | i
O=C(NCc1ccc2c(c1)OCO2)NC12CC3CC(CC(C3)C1)C2 | i | i | -0.9 | 4.9* | i | i
Cc1ccc(NC(=S)N/N=C/c2c(C)[nH]c3ccccc23)cc1 | i | i | 0.082 | -9 | 6* | i
O=C(NC(=S)Nc1nc(-c2ccc([N+](=O)[O-])cc2)cs1)c1ccco1 | i | 21* | nt | 15* | i | i
Cc1cccc(Nc2nc(N)c([N+](=O)[O-])c(NCc3ccco3)n2)c1 | i | i | -0.95 | -5 | 6* | i
c1ccc(C2=Nc3c(ccc4ccccc34)C(c3ccncc3)=NN2)cc1 | i | i | nt | -11 | i | -7.7*
CCOC(=O)c1cc(CC)sc1NC(=O)Cc1ccsc1 | -9* | i | -0.51 | -7 | i | i
Cc1cccc(NC(=O)c2cccc(NS(=O)(=O)c3ccc(Cl)cc3)c2)c1 | i | i | -0.52 | -18 | 10* | i
CC/C(=N\NC(=O)c1cc(C2CC2)[nH]n1)c1ccccc1 | i | i | nt | -8 | i | i
Cc1cc([N+](=O)[O-])ccc1NC(=S)NC(=O)C(c1ccccc1)c1ccccc1 | i | i | nt | -8 | 7* | i
N/C(=N\OC(=O)CC(c1ccccc1)c1ccccc1)c1cccnc1 | i | i | -0.046 | 4.6* | i | i
COc1ccc(/C=C2\C(=O)c3ccccc3OC2c2ccccc2)cc1 (centres undefined) | i | i | 0.98 | -6 | i | -6.7*
Cc1ccc(C)c(C(=O)CSc2nc(N)cc(=O)[nH]2)c1 | i | i | nt | -8 | i | i
Cc1cccc(OCC(=O)Nc2cccc(C(=O)Nc3ccccc3C(=O)O)c2)c1 | i | i | -4.8 | -28 | i | i
CN(C(=S)NC(=O)c1ccccc1Br)C1CCCCC1 | i | 13* | 31* | 2 | i | i
O=C(NC(=S)Nc1nc2ccccc2s1)c1ccco1 | i | 34* | 37* | 9.2* | i | i
Cc1cc(Nc2ccccc2)nn1C(=O)c1ccc(Cl)cc1 | i | i | 0.23 | -5 | i | -7.7*
COc1ccc(C2CC(=O)Oc3c(C(CCN4CCCC(C)C4)c4ccc(N(C)C)cc4)c(OC)cc(OC)c32)cc1 (centres undefined) | i | i | 0.012 | -10 | 7* | i
CCCCNc1c(-c2ccc(SC(C)CC)c(OC)c2)nc2ccc(C)cn12 (centres undefined) | i | i | nt | -10 | 8* | i
CCn1c(O)c(N=NC2=NC(=O)CS2)c2ccccc21 | i | i | 0.063 | 9.1* | i | i
O=C(CNCC1CCCCC1)Nc1ccc(OC(F)(F)F)cc1 | i | 20* | 0.52 | -20 | i | i
CCOC(=O)c1sc(NC(=O)c2ccccc2F)c(C(N)=O)c1C | i | i | -0.0052 | -6 | i | i
CC(=O)c1ccc2c(c1)N(CCCN(C)C)c1ccccc1S2 | i | nt | nt | nt | nt | nt
Cc1csc2c(N3CCN(C(=O)Nc4ccccc4)CC3)ncnc12 | i | i | -1.1 | -11 | i | i

Source: PubChem BioAssay (several laboratories)
